Series [1] is described as follows: Selectivity index (W138/EV71) of the compound. The series is classed as functional.
Series [2] in a line: Selectivity index (D551/EV71) of the compound. In kind it is functional.
The next series has as its system Enterovirus A71. The experiment in a line: Inhibition concentration against EV-71. In kind it is functional, organism-based. Conditions: Enterovirus A.
Series [3] can be described thus: (§1) Cytotoxicity against human rhabdomyosarcoma (RD) cells. The series is classed as functional. Put shortly: (§2)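 Test compound at various concentrations added to D551 (human normal skin fibroblast), WI38 (human normal lung fibroblast) or RD cells; incubated 96 h at 37 °C; cells harvested and viable cells counted by trypan blue staining. Triplicate, at least twice.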

The nature of series [4]: Selectivity index (RD/EV71) of the compound. In kind it is functional.
Series [5] can be described thus: Cytotoxicity against human normal skin fibroblast (W138) cells. The series is classed as cell-based. Conditions: W138 normal skin fibroblast cells. Put shortly: as §2
The nature of series [6]: Cytotoxicity against human normal skin fibroblast (D551) cells. In kind it is cell-based. The note with it: D551 normal skin fibroblast cells. Put shortly:
as §2

Series [7] can be described thus: selectivity index of the compound. The series is classed as functional.
The test system of series [8] is Enterovirus. The experiment in a line: Inhibition concentration against EV-71 (BrCR) genotype A. The series is classed as functional, organism-based. Put shortly:
(§3)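 Plaque reduction on Vero cell monolayers infected to give about 50-100 plaques per monolayer in virus control; test compound diluted into agar-medium overlay; 96 h at 35 °C, crystal violet staining, plaques counted. […] Triplicate well means, at least two experiments.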

Series [9] relates to Enterovirus. Description: Inhibition concentration against echovirus 29. The series is classed as functional, organism-based. The method in brief:
as §3

The subject of series [10] is Enterovirus. The experiment in a line: Inhibition concentration against human rhinovirus 14. The series is classed as functional, organism-based. The method in brief:
as §3

Series [11] has as its system Enterovirus. The experiment in a line: Inhibition concentration against echovirus 9. The series is classed as functional, organism-based. The method in brief: as §3
Series [12] has as its system Coxsackievirus. The experiment in a line: Inhibition concentration against coxsackie virus A16. The series is classed as functional, organism-based. The method in brief:
as §3

A further series concerns Human alphaherpesvirus 2. Description: Inhibition concentration against herpes simplex virus. The series is classed as functional, organism-based. Put shortly: as §3
Series [13] is described as follows: as §1. In kind it is functional. Conditions: Homo sapiens, RD.
The test system of series [14] is Enterovirus. Description: Inhibition concentration against human rhinovirus 2. The series is classed as functional, organism-based. Put shortly:
as §3

Series [15] concerns Coxsackievirus. Description: Inhibition concentration against coxsackie virus A10. The series is classed as functional, organism-based. The method in brief: as §3
In series [16] the test system is Coxsackievirus. Description: Inhibition concentration against coxsackie virus B4. In kind it is functional, organism-based. The method in brief:
as §3

The test system of series [17] is Enterovirus. The experiment in a line: Inhibition concentration against EV-71 (2231) genotype C. In kind it is functional, organism-based. Put shortly: as §3
The subject of series [18] is unidentified influenza virus. Description: Inhibition concentration against influenza B […]. In kind it is functional, organism-based. The method in brief:
(§4)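 Plaque reduction assay on Vero cell monolayers. Virus was added at a dose giving about 50-100 plaques per monolayer in virus controls. Compound was diluted into the agar-medium overlay, tested up to 25 µM. Plates were incubated 96 h at 35 °C, stained with crystal violet, and plaques counted.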

Series [19] relates to Enterovirus. Description: Inhibition Concentration against enterovirus 68. In kind it is functional, organism-based. The method in brief:
as §3

For series [20], the system named is Coxsackievirus. Description: Inhibition concentration against coxsackie virus A9. In kind it is functional, organism-based. Put shortly:
as §3

In series [21] the test system is Coxsackievirus. The experiment in a line: Inhibition concentration against coxsackie virus B3. The series is classed as functional, organism-based. Put shortly: as §3
Series [22] concerns Coxsackievirus. The experiment in a line: Inhibition concentration against coxsackie virus B6. In kind it is functional, organism-based. The method in brief:
as §3

The test system of series [23] is unidentified influenza virus. The experiment in a line: Inhibition concentration against influenza A (WSN). In kind it is functional, organism-based. The method in brief: as §4
The subject of series [24] is Coxsackievirus. Description: Inhibition concentration against coxsackie virus B5. In kind it is functional, organism-based. The method in brief:
as §3

Series [25] concerns Coxsackievirus. The experiment in a line: Inhibition concentration against coxsackie virus B2. In kind it is functional, organism-based. Put shortly: as §3
For series [26], the system named is Enterovirus. Description: Inhibition concentration against EV-71 (1743) genotype B. The series is classed as functional, organism-based. Put shortly:
as §3

In series [27] the test system is Coxsackievirus. Description: Inhibition concentration against coxsackie virus B1. The series is classed as functional, organism-based. Put shortly: as §3
Series [28] deals with Enterovirus. The experiment in a line: Inhibition concentration against EV-71 (2086) genotype C. The series is classed as functional, organism-based. The method in brief:
as §3

Series [29] relates to Coxsackievirus. Description: Inhibition concentration against coxsackie virus A24. The series is classed as functional, organism-based. Put shortly: as §3

This passage reports Selectivity index, IC50 and CC50 results from ChEMBL document CHEMBL1135916, “Design, synthesis, and structure-activity relationship of pyridyl imidazolidinones: a novel class of potent and selective human enterovirus 71 inhibitors” (J Med Chem, 2002).

As usually defined, the IC50 is the midpoint of a concentration-inhibition curve. A low value points to greater potency. Broadly, the CC50 is the concentration giving 50% cytotoxicity. Higher therefore signals better tolerance by the cells.

As to `O=C1N(CCCCCOc2ccc(Br)cc2)CCN1c1ccncc1`, the Selectivity index was 130 in series [1], 100 in series [2] and more than 50 in [4]. The compound further registered a 50% inhibitory concentration (IC50) in the series with Enterovirus A71 of 0.5 µM. For the same compound, the CC50 was more than 25 µM in series [3], 65 µM in series [5] and 50 µM in [6].
With `O=C1N(CCCCCCOc2ccc(-c3cccs3)cc2)CCN1c1ccncc1`, the results for the Selectivity index in series [2], in [7] and in series [4] were 153, 200 and more than 83, respectively. In the series on Enterovirus A71, this compound displayed a 50% inhibitory concentration (IC50) of 0.3 µM. Besides, the CC50 in series [3] is more than 25 µM; in [5], 60 µM; in [6], 46 µM.
Regarding `O=C1N(CCCCCCOc2ccc(Br)cc2)CCN1c1ccncc1`, the IC50 in the series with Enterovirus [8] is 1.26 µM; in the series with Enterovirus [9], more than 25 µM; in the series with Enterovirus [10], 11.6 µM; with Enterovirus [11], 2.82 µM; in the series on Coxsackievirus [12], more than 25 µM; in the series on Human alphaherpesvirus 2, more than 25 µM. In addition, the IC50 with Enterovirus [14] is more than 25 µM; in the series on Coxsackievirus [15], 5.88 µM; with Coxsackievirus [16], more than 25 µM; in the series on Enterovirus [17] it was 1.15 µM; in [18] it was more than 25 µM; with Enterovirus [19], 2.13 µM. Also, the IC50 was 0.35 µM with Enterovirus A71; 0.77 µM in the series on Coxsackievirus [20]; more than 25 µM with Coxsackievirus [21]; more than 25 µM in the series on Coxsackievirus [22]; more than 25 µM in series [23]; more than 25 µM with Coxsackievirus [24]. In addition, the IC50 in the series with Coxsackievirus [25] is more than 25 µM; with Enterovirus [26], 0.6 µM; in the series with Coxsackievirus [27], 5.1 µM; in the series with Enterovirus [28], 0.31 µM; with Coxsackievirus [29], 0.55 µM. The figures for the CC50 in series [13], in series [5] and in [6] were more than 25 µM, 50 µM and 46 µM, respectively. In addition, the results for the Selectivity index in series [1], in series [2] and in series [4] were 161, 148 and more than 71, respectively.
Regarding `O=C1N(CCCCCCOc2ccc(C(F)(F)F)cc2)CCN1c1ccncc1`, the half-maximal inhibitory concentration (IC50) is 1.37 µM with Enterovirus [8]; more than 25 µM in the series with Enterovirus [9]; more than 12.5 µM in the series on Enterovirus [10]; 2.61 µM in the series on Enterovirus [11]; more than 25 µM in the series on Coxsackievirus [12]; more than 25 µM in the series with Human alphaherpesvirus 2. Also, the IC50 is more than 25 µM with Enterovirus [14]; 15.7 µM with Coxsackievirus [15]; more than 25 µM with Coxsackievirus [16]; 1.35 µM with Enterovirus [17]; more than 25 µM in [18]; 4.67 µM in the series on Enterovirus [19]. For the same compound, the IC50 is 0.58 µM in the series on Enterovirus A71; 1.44 µM with Coxsackievirus [20]; more than 25 µM in the series on Coxsackievirus [21]; more than 25 µM in the series with Coxsackievirus [22]; more than 25 µM in series [23]; more than 25 µM with Coxsackievirus [24]. The IC50 with Coxsackievirus [25] was more than 25 µM; in the series with Enterovirus [26], 0.75 µM; with Coxsackievirus [27], 5.6 µM; with Enterovirus [28] it was 0.51 µM; with Coxsackievirus [29] it was 0.47 µM. The CC50 was more than 25 µM in [13], 36 µM in series [5] and 55 µM in series [6]. Further, the results for the Selectivity index in series [1], in [2] and in series [4] were 71, 108 and more than 43, respectively.
